{
  "source": "paper PMC4062594",
  "about": "(Nature chemical biology, 2014)",
  "key": {"[1]": {"target": "T1, PTP1B in tumor lysates from NDL2 mice (Mus musculus, UniProt P35821)", "T1 sequence (P35821 1-432)": "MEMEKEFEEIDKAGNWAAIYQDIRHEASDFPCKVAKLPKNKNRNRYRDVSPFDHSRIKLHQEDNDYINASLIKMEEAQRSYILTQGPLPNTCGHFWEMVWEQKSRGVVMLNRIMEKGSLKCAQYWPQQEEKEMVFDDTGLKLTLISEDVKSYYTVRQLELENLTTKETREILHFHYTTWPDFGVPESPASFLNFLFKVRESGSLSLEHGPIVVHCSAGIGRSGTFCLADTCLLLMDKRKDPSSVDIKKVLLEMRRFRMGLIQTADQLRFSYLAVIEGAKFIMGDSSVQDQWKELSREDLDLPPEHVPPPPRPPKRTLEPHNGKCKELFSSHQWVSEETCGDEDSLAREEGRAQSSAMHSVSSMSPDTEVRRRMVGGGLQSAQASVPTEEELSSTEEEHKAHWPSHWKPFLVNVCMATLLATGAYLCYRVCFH", "assay": "Binding assay with bead-immobilized compound in tumor lysates", "conditions": "confirmed by immunoblotting", "procedure,_shortened": "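Test compound was coupled through its primary amine to NHS-activated magnetic beads (1 mM, 100 mM triethylamine, 8 h, 4°C), and free NHS groups were blocked with 0.8 M aminoethanol. Beads were incubated with 0–1 mg NDL2 tumour lysate protein and washed. Bound protein was eluted by heat in SDS sample buffer, run on 10% SDS-PAGE and identified by immunoblotting. Beads carrying a related amine compound served as negative control.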"}, "PTP1B": {"target": "T2, PTP1B (Homo sapiens, UniProt P18031)", "T2 sequence (P18031 1-435)": "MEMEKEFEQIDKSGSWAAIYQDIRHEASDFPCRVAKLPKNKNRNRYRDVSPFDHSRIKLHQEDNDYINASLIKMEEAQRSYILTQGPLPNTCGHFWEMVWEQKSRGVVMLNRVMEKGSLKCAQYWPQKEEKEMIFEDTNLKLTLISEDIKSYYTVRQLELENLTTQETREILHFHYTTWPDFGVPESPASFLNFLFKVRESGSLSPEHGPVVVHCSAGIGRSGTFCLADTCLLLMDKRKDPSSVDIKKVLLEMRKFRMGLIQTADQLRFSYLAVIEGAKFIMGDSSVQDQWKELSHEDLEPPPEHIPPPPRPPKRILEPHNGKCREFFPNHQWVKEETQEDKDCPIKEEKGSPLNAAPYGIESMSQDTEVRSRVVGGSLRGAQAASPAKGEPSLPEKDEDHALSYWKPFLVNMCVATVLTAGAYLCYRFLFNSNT", "assay": "PTP assay with DiFMUP, MSI-1459 versus MSI-1436", "assay_type": "biochemical", "conditions": "DiFMUP 10 uM, compound 0-10 μM"}},
  "note": "“Also recorded” adds a separate entry of the source.",
  "data": [
    {"substance": "3β-spermine, 5α, cholenic acid methyl ester [MSI-1459]", "values": [
      {"measurement": "retention of 50 kDa band (PTP1B) by compound beads", "setting": "[1]", "value": "not bound"},
      {"measurement": "inhibition of PTP1B", "setting": "PTP1B", "value": "does not inhibit PTP1B; also recorded: poor inhibitory potency"}
    ]}
  ]
}
